Most compounds without a hit are left out; they make up all but 29% or so of the library.
CYP2C19 act – increases human CYP2C19 enzyme activity | P33261 | recombinant CYP2C19, luciferin-H EGE luminescence; stronger effect = higher value; 0 = fully inhibited enzyme, 1 = untreated enzyme | activation factor at 5 µM | 96,000 tested, under 10 active | AID 1025;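 active = activation factor of at least 2 at 5 µM in the primary screen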
CYP2C9 activ – increases human cytochrome P450 2C9 activity; recombinant CYP2C9, luciferin-H conversion, luminescence; stronger effect = higher value; factor 1 = untreated enzyme, 0 = blocked; AID 1024; hit rate 1.4% among 96,000; P11712; activation factor at 5 µM;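 active = activation factor of 2 or more for CYP2C9 at a 5 µM dose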
Target sequence (P11712 whole entry, looked up): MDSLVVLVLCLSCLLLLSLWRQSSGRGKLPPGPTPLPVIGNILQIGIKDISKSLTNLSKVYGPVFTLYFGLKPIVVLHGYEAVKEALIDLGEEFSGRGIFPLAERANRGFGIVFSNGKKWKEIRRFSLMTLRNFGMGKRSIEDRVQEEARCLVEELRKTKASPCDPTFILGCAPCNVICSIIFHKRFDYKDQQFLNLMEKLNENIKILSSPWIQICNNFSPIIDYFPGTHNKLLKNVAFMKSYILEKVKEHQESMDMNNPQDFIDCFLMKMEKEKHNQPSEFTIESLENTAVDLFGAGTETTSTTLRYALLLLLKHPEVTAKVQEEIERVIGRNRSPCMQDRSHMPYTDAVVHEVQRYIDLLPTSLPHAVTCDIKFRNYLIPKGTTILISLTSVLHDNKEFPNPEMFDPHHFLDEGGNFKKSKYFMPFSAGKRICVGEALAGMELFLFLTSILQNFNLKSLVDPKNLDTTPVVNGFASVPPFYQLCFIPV
CYP2C19 inh – blocks human cytochrome P450 2C19 | CYP2C19 Supersomes, luciferin-H EGE luminescence, 30 min | inhibition, % at 5 µM | hit rate 21% among 96,000;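 active = CYP2C19 inhibition above a set limit at 5 µM in the primary screen, cut at about 50% in these data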
CYP2C9 inh – blocks human cytochrome P450 2C9; CYP2C9 Supersomes, luciferin-H conversion, luminescence; inhibition, % at 5 µM; hit rate 20% among 96,000; AID 777;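 active = blocking of liver enzyme CYP2C9 beyond about 50% at 5 µM, limit read from the data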
E coli WT exp – E. coli BW25113 growth inhibition, expanded screen; OD600 absorbance; growth inhibition, % at 100 µM; hit rate 0.15% among 98,000; AID 710;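 active = growth inhibition above about 50% at one test dose, limit read from the data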;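 note: growth measured after 20 h incubation at 37 °C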
tolC growth inh – blocks growth of E. coli BW25113 tolC mutant | OD615 | AID 573 | growth inhibition, % at 10 µM (by protocol) | hit rate 2.2% among 65,000;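 active = growth inhibition at or above a cutoff equal to the mean over every tested compound plus 3 SD, cut at about 60% in these data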;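 note: growth measured after 20 h incubation at 37 °C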
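signal = optical density read at 615 nm | test system = E. coli ΔtolC::kan strain BW25113 | timing = 20 h compound exposure of bacteria at 37 °C | buffer or medium = LB medium plus 50 µg/mL kanamycin | compound dosing = 10 µM final, single dose | evaluation = % inhibition of E. coli growth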
Each line names hits and unclear results; the compound was inactive in the other large screens.

c1ccc(-n2ncc3c(NCc4ccccn4)ncnc32)cc1	CYP2C9 inh 70
CCCCn1c(SCC(=O)Nc2nccs2)nc2ccccc2c1=O	none (no result: tolC growth inh)
CC(C)Cn1c(N)c(C(=O)COC(=O)CC23CC4CC(CC(C4)C2)C3)c(=O)n(C)c1=O	CYP2C19 inh 63, CYP2C9 inh 85 (no result: tolC growth inh)
O=c1c2c3n(c(=S)nc2[nH]n1-c1ccccc1)CCCCC3	none (no result: tolC growth inh)
CCOc1ccc(S(=O)(=O)NCc2cccs2)cc1	none (no result: tolC growth inh)
CCOC(=O)N1CCN(C(=O)c2ccccc2NC(=O)c2ccc(OC)cc2)CC1	none
Cc1cc2ncn(-c3ncnc4scc(-c5ccccc5)c34)c2cc1C	none (no result: tolC growth inh)
Cc1ccc(CNC(=O)CSc2nc3ccsc3c(=O)n2NC(=O)c2ccccc2)cc1	CYP2C9 inh 64 (no result: tolC growth inh)
CCOc1ccc(NC(=O)CSc2nc3ccccc3c(=O)n2CCNC(C)=O)cc1	none
COc1ccccc1CCn1cnc2c3cc(C)ccc3n(C)c2c1=O	CYP2C19 inh 93.3, CYP2C9 inh 70.9
Cc1onc(-c2ccccc2Cl)c1C(=O)Nc1ccc(-c2nnc3n2CCCCC3)cc1	none
CCCCN(Cc1ccco1)C(=O)Cn1ncc2c(=O)oc3ccc(C)cc3c21	none (no result: tolC growth inh)
Cc1cc2ccccc2c(=O)n1CC(=O)Nc1ccc2c(c1)OCCO2	CYP2C19 inh 55.7, CYP2C9 inh 62.9
CCc1nnc(NC(=O)C2CCC2)s1	none
Cc1ccc(C)c(S(=O)(=O)NCc2ccncc2)c1	CYP2C19 inh 83 (no result: tolC growth inh)
CCOC(=O)CSC(C)C(=O)Nc1nnc(C(C)C)s1 (stereo not given)	none (no result: CYP2C19 act, CYP2C9 activ, CYP2C19 inh, CYP2C9 inh)
CCOC(=O)c1ccccc1NC(=O)c1c(F)c(F)c(F)c(F)c1F	tolC growth inh 65
CCOC(=O)c1ccc(N2C(=O)c3n[nH]c(C)c3C2c2ccco2)cc1 (stereo not given)	CYP2C19 inh 81, CYP2C9 inh 77
COc1ccc(OC)c(C2=Nn3c(nnc3-c3cccc(OC(C)C)c3)SC2)c1	none
COc1ccc(S(=O)(=O)N(C)CC(=O)NC2CCCCC2)cc1Cl	CYP2C9 activ 2.4, CYP2C19 inh 53 (no result: tolC growth inh)
N#Cc1c(/N=C/C=C/c2ccccc2)sc2c1CCCC2	none (no result: tolC growth inh)
Oc1ccccc1OCc1nc2ccccc2s1	none
O=C(NS(=O)(=O)c1ccccc1)c1ccccc1F	none
CCOc1ccccc1OCCCCCc1c(C)n[nH]c1C	CYP2C19 inh 77.0
COc1cccc(-c2nn(-c3ccccc3)cc2/C=C\C(=O)c2cccs2)c1	CYP2C9 inh 57.7 (no result: tolC growth inh)
CCOC(=O)c1nn(-c2cccc(OC)c2)c(-c2ccccc2)c1C(=O)c1ccccc1	none (no result: tolC growth inh)
COc1ccc(N2CCN(S(=O)(=O)c3ccc(OC)cc3)CC2)cc1	none (no result: CYP2C19 act, CYP2C9 activ, CYP2C19 inh, CYP2C9 inh, E coli WT exp)
COCCn1c(SCC(=O)Nc2ccc3c(c2)OCCO3)nc2c(c1=O)SC(C)C2 (stereo not given)	none (no result: CYP2C19 act, CYP2C9 activ, CYP2C19 inh, CYP2C9 inh)
CCOc1ccc2c(C)c(C)c(=O)oc2c1OCC	CYP2C9 activ 2.5, CYP2C19 inh 51 (no result: tolC growth inh)
CCCCOC(=O)C(C)c1c(C)[nH]c(=S)[nH]c1=O (stereo not given)	none
COc1ccc(OC)c(N(CC(=O)O)S(=O)(=O)c2ccc(OC)c(OC)c2)c1	none
O=[N+]([O-])c1ccc(N2CCN(S(=O)(=O)Cc3ccccc3)CC2)cc1N1CCOCC1	CYP2C19 inh 56, CYP2C9 inh 53 (no result: tolC growth inh)
Cc1ccc(S(=O)(=O)Nc2nc3ccccc3nc2NCc2ccco2)cc1C	CYP2C9 inh 100
Cc1cc(S(=O)(=O)Nc2cccc(O)c2)c(C)s1	CYP2C19 inh 92
O=C(CNC(=O)C1CCCCC1)NC1=NCCS1	none
Cc1nc(-c2ccccn2)sc1C(=O)Nc1ccc(F)cc1	CYP2C9 activ 2.1 (no result: tolC growth inh)
COc1cccc(-c2nc(CS(=O)CC(=O)NCc3ccccc3Cl)c(C)o2)c1 (stereo not given)	CYP2C9 inh 64
Cc1cc(C(=O)CSc2nnnn2-c2ccccc2)c(C)n1CCc1ccccc1	CYP2C19 inh 50 (no result: tolC growth inh)
Cc1ccc2cc(C(c3nnnn3C3CCCC3)N(Cc3ccccc3)Cc3ccco3)c(=O)[nH]c2c1 (stereo not given)	none
CCOC(=O)c1ccc(NC(=O)C2CCCN(S(=O)(=O)c3cnc[nH]3)C2)cc1 (stereo not given)	CYP2C19 inh 92, CYP2C9 inh 96
N#Cc1nc(COc2ccccc2)oc1N1CCC(Cc2ccccc2)CC1	CYP2C19 inh 55.1, CYP2C9 inh 87.4
Clc1ccc(Cn2cc(Br)cn2)cc1Cl	CYP2C19 inh 72.4
CCn1[nH]c(=O)c(=Nc2c(C)n(C)n(-c3ccccc3)c2=O)cc1-c1ccc(Cl)cc1	none
Cc1nc2sc(C(c3ccco3)N3CC(C)OC(C)C3)c(O)n2n1 (stereo not given)	none
CCSc1nc2ccccc2[nH]1	none (no result: tolC growth inh)
CCN(c1ccccc1)S(=O)(=O)c1ccc(F)cc1	none
O=C(CN1C(=O)CSc2ccccc21)NC1CCCC1	CYP2C9 activ 2.3
O=C(COn1nnc2ccccc21)NCC1CCCCC1	CYP2C19 inh 55.2
Cc1cc(Nc2ccccc2N2CCOCC2)n2ncnc2n1	none (no result: E coli WT exp, tolC growth inh)
Cc1ccc(NC2SC(=O)N(CC(=O)O)C2=O)cc1 (stereo not given)	CYP2C9 inh 61.0 (no result: tolC growth inh)
CC(C)(C)C(=O)CNS(=O)(=O)c1ccc(S(=O)(=O)NC2CCCC2)cc1	CYP2C19 inh 89.1
CC(=O)c1cccc(NC(=O)Cc2cccs2)c1	none
O=C(NC1CCCC1)c1cccc(NC(=O)c2ccco2)c1	none (no result: tolC growth inh)
O=C(NCCc1c[nH]c2ccccc12)c1cc2sccc2n1Cc1ccccc1	CYP2C19 inh 64.6, CYP2C9 inh 82.5 (no result: tolC growth inh)
CC(C)(C)NC(=O)c1cccc(NC(=O)c2ccc(NC(=O)c3ccco3)cc2)c1	CYP2C19 inh 74, CYP2C9 inh 97
Nc1cc(=O)[nH]c(SCCNS(=O)(=O)c2ccccc2)n1	none
OC(COc1c(Br)cc(Br)cc1Br)CN1CCOCC1 (stereo not given)	CYP2C19 inh 91.5
O=C(C1CCC(CNS(=O)(=O)c2cccc3nsnc23)CC1)N1CC=C(c2ccccc2)CC1 (stereo not given)	CYP2C19 inh 87, CYP2C9 inh 71 (no result: tolC growth inh)
Cc1ccc(NC(=O)CSc2nnc(Cc3cccn3C)n2-c2ccc(F)cc2)cc1	none
CCn1cnc2cc(NCc3ccncc3)ccc21	CYP2C9 inh 62
C=CCNC(=O)CN(c1ccc(F)cc1)S(=O)(=O)c1ccc(OC)cc1	CYP2C19 inh 92, CYP2C9 inh 64
COc1cccc(NC2=NC3(CCCCC3)N=C(N)N2)c1	none
COc1c(Br)cc(Br)cc1C(=O)O	none
CCCC(C)C(=O)Nc1nc(C)c(-c2csc(Nc3cc(OC)ccc3OC)n2)s1 (stereo not given)	CYP2C9 inh 53.4 (no result: tolC growth inh)

Screening results as filed in PubChem BioAssay.
